Experimental data from ChEMBL document CHEMBL1649261, “Pharmacodynamic profile of tigecycline against methicillin-resistant Staphylococcus aureus in an experimental pneumonia model” (Antimicrob Agents Chemother, 2009).
In brackets after ≈: the same amount, converted by molar mass.

Test system: Staphylococcus aureus
Assay: Antibacterial activity against hospital-acquired methicillin-resistant Staphylococcus aureus 56 by microdilution method
Type: functional
How it was run: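 Tigecycline MIC measured in triplicate by broth microdilution following CLSI guidelines. Isolates were stored at −80°C in skim milk and subcultured twice on blood agar before testing.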

With `CC(=O)NC[C@H]1CN(c2ccc(N3CCOCC3)c(F)c2)C(=O)O1` [LINEZOLID] the MIC was 8 µg/mL (≈ 23.7 µM).
